From ChEMBL document CHEMBL3797154, “Design and Synthesis of 1-((1,5-Bis(4-chlorophenyl)-2-methyl-1H-pyrrol-3-yl)methyl)-4-methylpiperazine (BM212) and N-Adamantan-2-yl-N'-((E)-3,7-dimethylocta-2,6-dienyl)ethane-1,2-diamine (SQ109) Pyrrole Hybrid Derivatives: Discovery of Potent Antitubercular Agents Effective against …” (J Med Chem, 2016)
≈ marks a conversion by molar mass, not a printed value.

Legend:
[1] = tested on: Mycolicibacterium aurum; experiment: Inhibition of multidrug resistance efflux pump in Mycobacterium aurum ATCC 23366 assessed as inhibition of ethidium bromide efflux by measuring relative fluorescence units for ethidium bromide accumulation at 1/4 times MIC incubated for 60 mins by fluorimetric assay
Procedure, shortened: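 Whole-cell efflux assay: early-log cells (OD600 ~0.8) adjusted to OD600 0.4, washed into PBS; 4-6x10^7 bacteria/mL with 0.4% glucose, 0.5 mg/L ethidium bromide substrate and compound at 1/4x MIC. Fluorescence ex 544/em 590 nm at 37 °C every minute for 60 min; accumulation scored 0-4 by relative fluorescence bands. Verapamil positive, PBS negative control.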

[2] = Selectivity index, ratio of GIC50 for cytotoxicity against mouse RAW264.7 cells to MIC for Mycobacterium tuberculosis H37Rv ATTC 27294; format: toxicity, cell-based; settings: read-out: Selectivity Index
Procedure, shortened: (§1)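 SI = GIC50 / H37Rv MIC (agar spot assay). GIC50 from cells in RPMI-1640 + 10% FBS, 37 °C, 5% CO2; 10^5 cells/mL added to two-fold compound dilutions from 50 mg/mL stock, solvent control row. 48 h exposure, washes (THP-1 centrifuged), fresh medium plus 0.01% […], overnight; fluorescence ex 560/em 590 nm.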

[3] = Cytotoxic activity against human THP1 cells assessed as reduction in cell viability incubated for 48 hrs by […] based assay; design: species or system THP-1; settings: THP1 cells
Procedure, shortened: (§2)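 RAW264.7 or THP-1 cells were grown in RPMI-1640 with 10% FBS and seeded at 10^5 cells/mL. Compound was two-fold serially diluted from a 50 mg/mL stock, with a solvent-control row. Plates were held 48 h at 37 °C in 5% CO2. Wells were washed twice with PBS, with centrifugation between washes for THP-1, then given fresh RPMI plus 0.01% […]. After overnight incubation, fluorescence was read at 560/590 nm and GIC50 derived.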

[4] = tested on: Mycolicibacterium aurum; experiment: Antimycobacterial activity against Mycobacterium aurum ATCC 23366 assessed as inhibition of mycobacterial growth incubated for 4 days; format: functional; settings: ATCC 23366, 96 h
Procedure, shortened: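 HT-SPOTi agar dilution: two-fold serial dilutions of compound were mixed into Middlebrook 7H10 agar with 0.05% glycerol and 10% OADC, giving a final range of 500–0.5 µg/mL. Each well was spotted with 2x10^3 CFU of early-to-mid-log culture. Plates were incubated at 35 or 37 °C until spots appeared in control wells. Controls were DMSO-only and isoniazid. The MIC was read, in triplicate.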

[5] = Selectivity index, ratio of GIC50 for cytotoxicity against human THP1 cells to MIC for Mycobacterium tuberculosis H37Rv ATTC 27294; format: toxicity, cell-based, THP-1; settings: read-out: Selectivity Index; procedure, shortened: as §1
[6] = tested on: Mycolicibacterium smegmatis; experiment: Antimycobacterial activity against Mycobacterium smegmatis str. MC2 155 ATCC 700084 assessed as inhibition of mycobacterial growth incubated for 24 hrs by MABA method; format: functional; settings: MC2 155 ATCC 700084, 24 h
[7] = tested on: Mycobacterium tuberculosis; experiment: Antimycobacterial activity against Mycobacterium tuberculosis mc'2-7000x assessed as inhibition of mycobacterial growth; format: functional
[8] = tested on: Mycobacterium tuberculosis; experiment: Antimycobacterial activity against Mycobacterium tuberculosis H37Rv ATTC 27294 assessed as inhibition of mycobacterial growth incubated for 7 days; format: functional; settings: H37Rv ATTC 27294, 168 h
Procedure, shortened: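 MIC by HT-SPOTi on Middlebrook 7H10 agar with 0.05% (v/v) glycerol and 10% (v/v) OADC in 96-well format. Compounds dissolved at 50 mg/mL (stock), two-fold serial dilutions, final 500-0.5 µg/mL. Each well spotted with 2 µL early-to-midlog culture (2x10^3 CFU), incubated at 37 °C until distinct spots in control wells. DMSO-only and isoniazid controls; triplicate.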

[9] = Cytotoxic activity against mouse RAW264.7 cells assessed as reduction in cell viability incubated for 48 hrs by […] based assay; procedure, shortened: as §2

SMILES | Activity [1] [RFU] | selectivity ratio [2] | GI50 at 48 h [3] [µg/mL] | MIC [4] [µg/mL] | selectivity ratio [5] | MIC [6] [µg/mL] | MIC [7] [µg/mL] | MIC [8] [µg/mL] | GI50 at 48 h [9] [µg/mL]
Cc1cc(CN2CCN(C34CC5CC(CC(C5)C3)C4)CC2)c(C)n1-c1ccc(Cl)cc1 | 4 | 0.006 | 16 (≈ 36.5 µM) | 16 (≈ 36.5 µM) | 1 | 8 (≈ 18.3 µM) | 8 (≈ 18.3 µM) | 16 (≈ 36.5 µM) | 0.1 (≈ 0.228 µM)
Cc1cc(CN2CCN(C3C[C@@H]4CC[C@H]3C4)CC2)c(C)n1-c1ccc(Cl)cc1 (mixture of isomers) | 1 | 2.9 | 16 | 16 | 8.4 | 27 | 2 | 1.9 | 5.6
Cc1cc(CNCc2ccc(F)cc2)c(C)n1-c1ccc(Cl)cc1 | 1 | – | 8.4 (≈ 24.5 µM) | 1.9 (≈ 5.54 µM) | – | 2 (≈ 5.83 µM) | 0.7 (≈ 2.04 µM) | > 125 | 26 (≈ 75.8 µM)
Cc1cc(CN2CCN(C3C4CC5CC(C4)CC3C5)CC2)c(C)n1-c1ccccc1F (centres undefined) | 1 | 2.8 | 26 (≈ 61.7 µM) | 250 (≈ 593 µM) | 6.7 | 13 (≈ 30.8 µM) | 1 (≈ 2.37 µM) | 3.9 (≈ 9.25 µM) | 11 (≈ 26.1 µM)
Cc1c(CNC2CCCCC2)cc(-c2ccc(Cl)cc2)n1-c1ccc(Cl)cc1 | 2 | – | 3.9 (≈ 9.43 µM) | 1 (≈ 2.42 µM) | 0.5 | 4 (≈ 9.68 µM) | 8 (≈ 19.4 µM) | – | –
Cc1cccc(-n2c(C)cc(CN3CCN(C4C5CC6CC(C5)CC4C6)CC3)c2C)c1 (centres undefined) | 2 | 1.4 | 37 (≈ 88.6 µM) | 500 (≈ 1200 µM) | 2.3 | 64 (≈ 153 µM) | 32 (≈ 76.6 µM) | 16 (≈ 38.3 µM) | 22 (≈ 52.7 µM)
Cc1cc(CN2CCN(C3C4CC5CC(C4)CC3C5)CC2)c(C)n1-c1ccc(Cl)cc1 (centres undefined) | 1 | 0.7 | 32 (≈ 73 µM) | 7.8 (≈ 17.8 µM) | 4.1 | 8 (≈ 18.3 µM) | 3.3 (≈ 7.53 µM) | 7.8 (≈ 17.8 µM) | 5.7 (≈ 13 µM)
Cc1c(CN2CCN(c3ccccc3)CC2)c(CN2CCN(c3ccccc3)CC2)c(C)n1-c1ccc(Cl)cc1 | 2 | 16 | 113 (≈ 204 µM) | 250 (≈ 451 µM) | 3.6 | > 64 | > 64 | 31 (≈ 55.9 µM) | 500 (≈ 902 µM)
Cc1cc(CNC2CCCCC2)c(C)n1-c1ccc(Cl)cc1 | 2 | 50 | 7.4 (≈ 23.4 µM) | 7.8 (≈ 24.6 µM) | 37 | 8 (≈ 25.2 µM) | 0.5 (≈ 1.58 µM) | 0.2 (≈ 0.631 µM) | 10 (≈ 31.6 µM)
Cc1cc(CNCc2ccccc2)c(C)n1-c1ccc(F)cc1 | 1 | 5.6 | 28 (≈ 90.8 µM) | 7.8 (≈ 25.3 µM) | 28 | 16 (≈ 51.9 µM) | 4 (≈ 13 µM) | 1 (≈ 3.24 µM) | 5.6 (≈ 18.2 µM)
Cc1cc(CNCCc2ccccc2)c(C)n1-c1ccc(Cl)cc1 | 2 | 10 | 7.3 (≈ 21.5 µM) | 16 (≈ 47.2 µM) | 7.3 | 32 (≈ 94.4 µM) | 4 (≈ 11.8 µM) | 1 (≈ 2.95 µM) | 9.9 (≈ 29.2 µM)
Cc1cc(CN2CCN(C3CCCCC3)CC2)c(C)n1-c1ccc(Cl)cc1 | 4 | 1.4 | 16 (≈ 41.5 µM) | 31 (≈ 80.3 µM) | 4.1 | 27 (≈ 70 µM) | 8 (≈ 20.7 µM) | 3.9 (≈ 10.1 µM) | 5.5 (≈ 14.2 µM)
Cc1c(CNCc2ccccc2)cc(-c2ccc(Cl)cc2)n1-c1ccc(Cl)cc1 | 1 | – | 99 (≈ 235 µM) | 1 (≈ 2.37 µM) | 6.1 | 8 (≈ 19 µM) | 16 (≈ 38 µM) | – | –
Cc1ccc(CNCc2cc(C)n(-c3ccc(Cl)cc3)c2C)cc1 | 2 | 0.1 | 6.1 (≈ 18 µM) | 1.9 (≈ 5.61 µM) | 6.1 | 8 (≈ 23.6 µM) | 2 (≈ 5.9 µM) | 1 (≈ 2.95 µM) | 0.1 (≈ 0.295 µM)
Cc1c(CN2CCN(C34CC5CC(CC(C5)C3)C4)CC2)cc(-c2ccc(Cl)cc2)n1-c1ccc(Cl)cc1 | 3 | 2.9 | 35 (≈ 65.5 µM) | 62 (≈ 116 µM) | 4.5 | 3.3 (≈ 6.17 µM) | 0.5 (≈ 0.935 µM) | 7.8 (≈ 14.6 µM) | 23 (≈ 43 µM)
Cc1cc(CN2CCN(C3C4CC5CC(C4)CC3C5)CC2)c(C)n1-c1ccc(C(C)C)cc1 (centres undefined) | 3 | 5.7 | 72 (≈ 162 µM) | 500 (≈ 1120 µM) | 4.5 | 21 (≈ 47.1 µM) | 3.3 (≈ 7.4 µM) | 16 (≈ 35.9 µM) | 92 (≈ 206 µM)
Cc1cc(CNCc2ccccc2)c(C)n1-c1ccc(Cl)cc1 | 2 | 11 | 7.2 (≈ 22.2 µM) | 1.9 (≈ 5.85 µM) | 14 | 4 (≈ 12.3 µM) | 0.5 (≈ 1.54 µM) | 0.5 (≈ 1.54 µM) | 5.5 (≈ 16.9 µM)
Cc1c(CN2CCN(C)CC2)cc(-c2ccc(Cl)cc2)n1-c1ccc(Cl)cc1 | 2 | 19 | 3.23 (≈ 7.8 µM) | 16 (≈ 38.6 µM) | 3.23 | 25 (≈ 60.3 µM) | 8 (≈ 19.3 µM) | 1 (≈ 2.41 µM) | 19 (≈ 45.9 µM)
Cc1c(CN2CCN(C3CC4CCC3C4)CC2)cc(-c2ccc(Cl)cc2)n1-c1ccc(Cl)cc1 (mixture of isomers) | – | – | 429 | 250 | 6.7 | 64 | 64 | – | –
